Experimental data published in publication PMC9357092 (Clinical Cancer Research, 2022).
Where “and” joins values, the source holds several entries; their conditions need not be identical. Equal entries are not always repeated. Where two headings read alike, the source gives them in different places.

Key:
[1] = Binding to human plasma proteins; assay type: in vitro ADME; conditions: pooled human plasma
[2] = Binding to human brain tissue; assay type: in vitro ADME; conditions: pooled human brain tissue
[3] = In vitro metabolism in pooled human liver microsomes; assay type: in vitro ADME
Procedure, shortened: (§1)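 Test compound (0.5 to 50 μmol/L) incubated with pooled human microsomes (0.4 mg/mL) at 37°C for 30 minutes. Overall drug disappearance velocity plotted against initial concentration and fitted to the Michaelis–Menten equation by nonlinear regression. Intrinsic clearance was taken as Vmax/Km.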

[4] = In vitro metabolism in pooled human intestine microsomes; assay type: in vitro ADME
Procedure, shortened: as §1

[5] = Bidirectional transwell permeability, parental MDCKII monolayer; assay type: in vitro ADME; conditions: dog, MDCK, pH 7.4, Intrinsic passive transcellular permeability (Papp,A-B/λ), unbound and unionized drug
[6] = Observed clinical plasma, CSF and brain metastasis pharmacokinetics in patients; assay type: in vivo, human
[7] = tested on: HER2-positive breast cancer; conditions: cited from earlier work; for Cumulative incidence of intervention for CNS metastases: NALA phase III, each drug plus capecitabine, P = 0.043; for CNS objective response rate, monotherapy: pretreated HER2-positive breast cancer patients with progressive brain metastases
[8] = Blood-to-plasma partition ratio; assay type: in vitro ADME; conditions: blood and plasma
[9] = Whole-body-4Brain PBPK model simulation of plasma and CNS pharmacokinetics; design: species or system human; conditions: PBPK input; for fa: assigned based on observed data; for Ka: first-order absorption rate constant; for Ka / Lag time: observed
[10] = design: species or system human; conditions: IVIVE predicted
HER2 kinase = conditions: read-out: IC50 for inhibition of HER2 kinase; ADP-Glo assay; cited from earlier work
[11] = cited from earlier work; for Observed CSF concentration (mean) / Observed CSF Kp,uu, geometric mean: 13 patients; for Observed CSF concentration (mean): 300 mg twice daily with trastuzumab and capecitabine, 2-5 hours postdosing

For `CS(=O)(=O)CCNCc1ccc(-c2ccc3ncnc(Nc4ccc(OCc5cccc(F)c5)c(Cl)c4)c3c2)o1` [lapatinib], the fraction unbound [1] was 0.014, the fraction unbound [2] was 0.0004 and the microsomal CLint [3] was 22.8 µL/min/mg. For the same molecule, the microsomal CLint [4] was 5.66 µL/min/mg, the Papp A→B at 1 h, 1 μmol/L [5] was 4.14 ×10⁻⁶ cm/s and the “Estimated CSF Kp,uu from observed data” value ([6]; two patients, assuming fraction unbound in plasma 0.014, data of ref 27) was 0.092. The “Cumulative incidence of intervention for CNS metastases” value [7] was 29.2%, the “CNS response rate, combined with stereotactic radiosurgery” value [7] was 75% and the “CNS response rate, combined with whole-brain radiation therapy” value [7] was 79%. The “CNS objective response rate, monotherapy” value [7] was 6%.

Work on `CCOc1cc2ncc(C#N)c(Nc3ccc(OCc4ccccn4)c(Cl)c3)c2cc1NC(=O)/C=C/CN(C)C` [neratinib] yielded a fraction unbound [1] of 0.007, a blood plasma ratio [8] of […] and a fraction unbound [2] of 0.004. For the same molecule, the microsomal CLint [3] was 39 µL/min/mg, the microsomal CLint [4] was 24.6 µL/min/mg and the Papp A→B at 1 h, 1 μmol/L [5] was 13.5 ×10⁻⁶ cm/s. For the same molecule, the fa [9] was 0.2, the Ka [9] was 0.25 and the Lag time [9] was 0.8 h. For the same molecule, the “Ratio of BBB passive clearance (PSB) to active efflux clearance (CLefflux,BBB)” value [10] was […], the “Unbound plasma concentration corresponding to observed total” value ([6]; 2 patients, assuming fraction unbound in plasma 0.007, data of ref 28) was 0.43 nM and 0.67 nM and the IC50 (HER2 kinase) was […]. The “Observed total plasma concentration” value ([11]; 2 patients, 240 mg once daily) was […], the “Disease-free survival vs placebo, HR” value ([7]; ExteNET, 240 mg once daily, 1 year, 95% CI 0.46-0.84) was 0.63 and the “Cumulative incidence of CNS metastases vs placebo” value ([7]; ExteNET, 240 mg once daily, 1 year) was “no statistically significant difference”. The “Cumulative incidence of intervention for CNS metastases” value [7] was 22.8%, the “Time to CNS metastases, hazard ratio” value ([7]; NEfERT-T, neratinib plus paclitaxel vs trastuzumab plus paclitaxel, 95% CI 0.26-0.78) was […] and the “Incidence of symptomatic or progressive CNS recurrence” value ([7]; NEfERT-T, neratinib plus paclitaxel vs trastuzumab plus paclitaxel) was 8.3%. For the same molecule, the “CNS objective response rate, monotherapy” value [7] was 8%.

`Cc1cc(Nc2ncnc3ccc(NC4=NC(C)(C)CO4)cc23)ccc1Oc1ccn2ncnc2c1` [tucatinib] gave a fraction unbound [1] of 0.03, a blood plasma ratio [8] of 0.93 and a fraction unbound [2] of 0.015. For the same molecule, the microsomal CLint [3] was 41.8 µL/min/mg, the microsomal CLint [4] was 4.5 µL/min/mg and the Papp A→B at 1 h, 1 μmol/L [5] was 13.3 ×10⁻⁶ cm/s. The fa [9] was 0.5, the Ka [9] was 0.8 and the Lag time [9] was 0.6 h. For the same molecule, the “Ratio of BBB passive clearance (PSB) to active efflux clearance (CLefflux,BBB)” value [10] was 0.83, the IC50 (HER2 kinase) was 6.9 nM and the “Observed CSF concentration (mean)” value ([11]; cycle 1 day 1) was 10.9 nmol/L. For the same molecule, the “Observed CSF concentration (mean)” value ([11]; cycle 2 day 1) was 21.6 nmol/L, the “Observed CSF Kp,uu, geometric mean” value ([11]; cycle 1 day 1) was 0.51 and the “Observed CSF Kp,uu, geometric mean” value ([11]; cycle 2 day 1) was 0.76. The “Risk of intracranial progression or death, HR” value ([7]; HER2CLIMB, tucatinib added to trastuzumab and capecitabine, 95% CI 0.22-0.48) was 0.32 and the “Risk of death, HR” value ([7]; HER2CLIMB, tucatinib added to trastuzumab and capecitabine, 95% CI 0.40-0.85) was 0.58.
